Here are results for six molecules from ChEMBL document CHEMBL1133009, “Permanently charged chiral 1,4-dihydropyridines: molecular probes of L-type calcium channels. Synthesis and pharmacological characterization of methyl(omega-trimethylalkylammonium) 1,4-dihydro-2,6-dimethyl-4-(3-nitrophenyl)-3,5-pyridinedicarboxylate iodide, calcium channel antagonists” (J Med Chem, 2000).

The structures appear in SMILES notation.

The target in data set [1] is T1, Voltage-dependent L-type calcium channel subunit alpha-1C (Rattus norvegicus, UniProt P22002). Put plainly: Pseudo Hill coefficient for inhibition of [3H](+)-PN200-110 binding to calcium channels of rat heart membranes. It is filed as cell membranes, Membrane. A digest of the protocol:
(§1)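 Using rat heart membranes (protein by Bradford), displacement of [3H]-(+)-PN200-110. IC50 and pseudo Hill slope from Hill equation fit; KI = IC50/(1+[L]/KD); n = 4-6 experiments.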

In data set [2] the target is T1, Voltage-dependent L-type calcium channel subunit alpha-1C. Put plainly: Inhibition of [3H](+)-PN200-110 binding to calcium channels of rat heart membranes. It counts as cell membranes, Membrane. A digest of the protocol:
as §1

In data set [3] the target is T2, Voltage-gated L-type calcium channel (Rattus norvegicus, UniProt P22002+Q02485+P27732). Put plainly: Inhibition of [3H](+)-PN200-110 binding to calcium channels of GH4C1 cells under depolarized conditions (50 mM K+). It is filed as cell-based. The settings on record: gh4-c1. A digest of the protocol: (§2)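 Intact GH4C1 cells attached to the culture dish, competition against [3H]-(+)-PN200-110 in depolarizing Hank's buffer (50 mM K+, pH 7.4). IC50 and slope from Hill equation fit; KI = IC50/(1+[L]/KD); n = 4-6 experiments, mean ± SEM.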

For data set [4], the target named is T2, Voltage-gated L-type calcium channel. Description: Pseudo Hill coefficient for inhibition of [3H](+)-PN200-110 binding to GH4C1 cells under depolarized conditions (50 mM K+). The settings on record: gh4-c1. It counts as cell-based. In a few lines: as §2
Data set [5] shares this target. Put plainly: Pseudo Hill coefficient for inhibition of [3H](+)-PN200-110 binding to GH4C1 cells. It is filed as cell-based. The following applies: gh4-c1. A digest of the protocol: (§3)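 Competition against [3H]-(+)-PN200-110 in GH4C1 membranes, protein by Bradford. IC50 and pseudo Hill slope from Hill equation fit of specific DPM bound; KI = IC50/(1+[L]/KD); n = 4-6 experiments.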

The nature of data set [6]: Compound was tested for its inhibition of Barium currents in GH4C1 cells. It counts as functional, cell-based, Rattus norvegicus. The settings on record: gh4-c1.
Data set [7] relates to GH4-C1. Put plainly: Pseudo Hill coefficient for the inhibition of Barium currents in GH4C1 cells was determined. The settings on record: Rattus norvegicus. It is filed as cell-based. A digest of the protocol: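 Whole-cell voltage clamp of GH4C1 rat pituitary cells cultured 2-6 days, bathed in normal Tyrode's (pH 7.4). Held at -40 mV to inactivate T-type channels. Each DHP concentration (0.03-10 µM, increasing order) equilibrated 30 s, then a 200 or 50 ms pulse to +10 mV. Currents normalized to capacitance (pA/pF); IC50 and Hill slope fitted by Hill equation; 6-7 cells.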

For data set [8], the target named is T2, Voltage-gated L-type calcium channel. Put plainly: Inhibition of [3H](+)-PN200-110 binding to calcium channels of rat cerebral cortex membrane. It is filed as tissue-based. A digest of the protocol: (§4)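 Rat cerebral cortex membranes, protein by Bradford, competition with [3H]-(+)-PN200-110. IC50 and pseudo Hill slope from Hill equation fit of specific DPM bound; KI = IC50/(1+[L]/KD); n = 4-6 experiments.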

For data set [9] the target is unchanged. Description: Inhibition of [3H](+)-PN200-110 binding to calcium channels of rat GH4C1 cells. It is filed as cell-based. The settings on record: gh4-c1. In a few lines:
as §3

The target is the same in data set [10]. Description: Pseudo Hill coefficient for inhibition of [3H](+)-PN200-110 binding to calcium channels of rat cerebral cortex membrane. It counts as tissue-based. A digest of the protocol: as §4
The target is the same in data set [11]. Put plainly: Inhibition of [3H](+)-PN200-110 binding to calcium channels of GH4C1 cells. It is filed as cell-based. The following applies: gh4-c1. In a few lines: as §3

T1 sequence (P22002 whole entry): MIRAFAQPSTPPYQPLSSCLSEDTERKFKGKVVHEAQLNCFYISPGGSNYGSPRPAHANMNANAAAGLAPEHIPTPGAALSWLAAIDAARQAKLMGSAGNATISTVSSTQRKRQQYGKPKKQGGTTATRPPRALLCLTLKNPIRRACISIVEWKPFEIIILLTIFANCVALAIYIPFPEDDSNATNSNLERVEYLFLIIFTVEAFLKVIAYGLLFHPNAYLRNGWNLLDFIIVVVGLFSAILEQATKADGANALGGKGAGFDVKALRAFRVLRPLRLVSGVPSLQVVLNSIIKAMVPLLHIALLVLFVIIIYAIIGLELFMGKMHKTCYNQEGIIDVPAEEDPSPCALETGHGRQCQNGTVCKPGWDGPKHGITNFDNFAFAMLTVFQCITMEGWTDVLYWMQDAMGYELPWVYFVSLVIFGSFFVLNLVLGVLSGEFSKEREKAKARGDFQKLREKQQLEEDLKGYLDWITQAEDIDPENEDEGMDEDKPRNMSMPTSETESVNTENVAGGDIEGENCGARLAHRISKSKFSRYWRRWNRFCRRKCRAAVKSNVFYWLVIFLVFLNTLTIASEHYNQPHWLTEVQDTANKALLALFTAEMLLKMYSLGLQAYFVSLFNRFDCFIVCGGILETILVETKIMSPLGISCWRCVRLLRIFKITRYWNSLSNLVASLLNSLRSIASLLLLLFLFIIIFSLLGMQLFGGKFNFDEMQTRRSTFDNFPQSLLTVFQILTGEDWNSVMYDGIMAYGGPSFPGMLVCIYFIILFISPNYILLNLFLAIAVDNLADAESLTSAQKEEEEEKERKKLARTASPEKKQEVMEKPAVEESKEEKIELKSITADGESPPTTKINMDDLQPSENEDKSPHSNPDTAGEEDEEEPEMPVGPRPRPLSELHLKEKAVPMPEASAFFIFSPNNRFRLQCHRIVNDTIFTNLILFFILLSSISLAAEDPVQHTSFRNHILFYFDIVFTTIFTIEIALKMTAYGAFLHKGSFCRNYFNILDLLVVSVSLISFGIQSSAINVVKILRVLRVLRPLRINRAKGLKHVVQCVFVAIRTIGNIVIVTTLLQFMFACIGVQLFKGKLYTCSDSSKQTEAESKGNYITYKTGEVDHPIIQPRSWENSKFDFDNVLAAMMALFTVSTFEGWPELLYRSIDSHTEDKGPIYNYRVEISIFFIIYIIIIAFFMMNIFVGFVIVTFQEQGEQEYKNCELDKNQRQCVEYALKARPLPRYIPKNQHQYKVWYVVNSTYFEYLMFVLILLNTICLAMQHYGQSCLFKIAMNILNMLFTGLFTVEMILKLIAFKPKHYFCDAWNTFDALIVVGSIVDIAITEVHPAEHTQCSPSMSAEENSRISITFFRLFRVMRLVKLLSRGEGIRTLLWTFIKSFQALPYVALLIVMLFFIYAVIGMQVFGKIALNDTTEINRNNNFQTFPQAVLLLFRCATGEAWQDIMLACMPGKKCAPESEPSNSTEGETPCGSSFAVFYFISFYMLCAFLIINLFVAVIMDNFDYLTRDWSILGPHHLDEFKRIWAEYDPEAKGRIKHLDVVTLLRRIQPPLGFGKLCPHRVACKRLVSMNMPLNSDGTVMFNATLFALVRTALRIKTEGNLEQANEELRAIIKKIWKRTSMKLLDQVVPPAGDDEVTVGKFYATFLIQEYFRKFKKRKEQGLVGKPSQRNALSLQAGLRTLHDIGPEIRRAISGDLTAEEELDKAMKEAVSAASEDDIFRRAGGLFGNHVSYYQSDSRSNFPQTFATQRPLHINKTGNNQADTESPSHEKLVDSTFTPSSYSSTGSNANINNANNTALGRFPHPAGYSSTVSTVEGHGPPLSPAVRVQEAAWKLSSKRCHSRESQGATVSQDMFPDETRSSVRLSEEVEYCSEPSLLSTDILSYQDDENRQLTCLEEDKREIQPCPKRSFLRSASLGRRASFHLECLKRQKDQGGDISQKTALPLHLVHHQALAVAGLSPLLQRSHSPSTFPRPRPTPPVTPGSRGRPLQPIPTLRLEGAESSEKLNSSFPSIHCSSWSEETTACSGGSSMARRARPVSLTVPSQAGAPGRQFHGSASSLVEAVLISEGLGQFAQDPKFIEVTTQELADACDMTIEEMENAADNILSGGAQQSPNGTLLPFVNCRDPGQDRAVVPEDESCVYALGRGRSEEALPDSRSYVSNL

A word on the Ki: it is a dissociation constant, usually derived from enzyme kinetics or from competition with a known ligand. One may read the IC50 as the concentration that inhibits the measured activity by half. Consider `COC(=O)C1=C(C)NC(C)=C(C(=O)OCC[N+](C)(C)C)[C@H]1c1cccc([N+](=O)[O-])c1.[I-]`, for which the nH was 1 in [1]; 0.9 in data set [4]; 0.9 in data set [5]; 0.4 in data set [7]; 0.9 in data set [10]. Further, the Ki in data set [2] was determined as 999 nM; in data set [3], 651 nM; in [8], 1246 nM; in data set [9], 1940 nM. This molecule returned an IC50 in data set [6] of 28100 nM.
Turning to `COC(=O)C1=C(C)NC(C)=C(C(=O)OCC[N+](C)(C)C)[C@@H]1c1cccc([N+](=O)[O-])c1.[I-]`, the nH in data set [1] was determined as 0.9; in [4], 0.5; in data set [5] it was 0.6; in data set [7], 0.3; in [10], 0.8. Moreover, the Ki was found to be 13700 nM in [2], 3988 nM in [3], 48120 nM in data set [11] and 14013 nM in data set [8]. In data set [6], this molecule came in with an IC50 of 271000 nM.
Consider `COC(=O)C1=C(C)NC(C)=C(C(=O)OCCCCCCCC[N+](C)(C)C)[C@H]1c1cccc([N+](=O)[O-])c1.[I-]`, for which the nH in data set [1] came out at 1.2; in data set [4], 1.1; in data set [5], 1.3; in data set [7], 1; in [10], 1.6. Besides, the Ki in data set [2] came out at 8 nM; in [3] it was 129.2 nM; in data set [8], 24.6 nM; in [9] it was 11.4 nM. This molecule yielded an IC50 in data set [6] of 1400 nM.
`COC(=O)C1=C(C)NC(C)=C(C(=O)OCCCCCCCC[N+](C)(C)C)[C@@H]1c1cccc([N+](=O)[O-])c1.[I-]`: the nH in data set [1] worked out at 1.1; in [4], 1; in data set [5], 1.2; in [7], 0.8; in data set [10], 1. The Ki came to 497 nM in data set [2], 895 nM in data set [3], 717.8 nM in data set [8] and 420 nM in data set [9]. Further, the 50% inhibitory concentration (IC50) in [6] was determined as 5100 nM.
Regarding `COC(=O)C1=C(C)NC(C)=C(C(=O)OCCCCCCCC[N+](C)(C)C)C1c1cccc([N+](=O)[O-])c1.[I-]` (racemic), the nH in data set [1] is 1.1; in [4], 1.3; in data set [5], 1.5; in data set [7], 0.9; in data set [10] it was 1.4. Also, the Ki in data set [2] turned out to be 99.2 nM; in data set [3], 68.6 nM; in data set [8], 37.2 nM; in data set [9] it was 16.8 nM. This molecule also had an IC50 in data set [6] of 1500 nM.
As to `COC(=O)C1=C(C)NC(C)=C(C(=O)OCC[N+](C)(C)C)C1c1cccc([N+](=O)[O-])c1.[I-]` (racemic), the nH in data set [1] was determined as 1; in data set [4], 1.7; in data set [5], 0.9; in [7], 0.7; in data set [10], 1. In addition, the Ki in [2] came to 1510 nM; in data set [3] it was 248.5 nM; in data set [11], 2111 nM; in [8], 1372 nM. Also, the IC50 in data set [6] was 17700 nM.
